Experimental data: ChEMBL document CHEMBL1123988, “Studies on antifungal agents. 23. Novel substituted 3,5-diphenyl-3-(1H-imidazol-1-ylmethyl)- 2-alkylisoxazolidine derivatives” (1988)
In brackets after ≈: the same amount, converted by molar mass.

Columns and labels:
[1] = tested on: Aspergillus fumigatus; assay: In vitro antifungal activity against Aspergillus fumigatus ATCC 28212; type: functional
In short: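 Agar-well MIC with Antibiotic Medium 3 + 2% agar containing compound at 70 to 0.2 µg/mL, using four- or six-point dilutions. Mold was grown about 1 week on Potato Flake Agar at 26 °C, swabbed into sterile water, counted by hemacytometer and adjusted to 1 × 10^4 cells/mL. MIC was the lowest dilution without visible growth.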

[2] = tested on: Candida albicans; assay: In vitro antifungal activity against Candida albicans ATCC 10259; type: functional
In short: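 Yeast was cultured overnight on Potato Flake Agar at 26 °C, swabbed into sterile water, counted by hemacytometer and diluted to 1 × 10^4 cells/mL. Wells (24-well) contained Antibiotic Medium 3 + 2% agar with compound at 70 to 0.2 µg/mL, in four- or six-point series. Each well got 0.05 mL and was held at 26 °C until control growth was visible. MIC was the lowest concentration with no visible growth.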

[3] = tested on: Candida albicans; assay: In vitro antifungal activity against Candida stellatoidea ATCC 36232; type: functional
In short: (§1)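 Solid agar MIC in 24-well plates. Compound was diluted 10-fold into Antibiotic Medium 3 + 2% agar at 70 to 0.2 µg/mL, using four- or six-point schemes, with a ketoconazole control. The organism was grown on Potato Flake Agar at 26 °C, counted by hemacytometer and diluted to 1 × 10^4 cells/mL. Wells received 0.05 mL and were incubated at 26 °C until control growth appeared. MIC was the lowest dilution with no visible growth.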

[4] = tested on: Epidermophyton floccosum; assay: In vitro antifungal activity against Epidermophyton floccosum ATCC E-18397; type: functional; in short: as §1
[5] = tested on: Microsporum canis; assay: In vitro antifungal activity against Microsporum canis ATCC 44459; type: functional; in short: as §1
[6] = tested on: Microsporum audouinii; assay: In vitro antifungal activity against Microsporum audouinii ATCC 9079; type: functional; in short: as §1
[7] = tested on: Trichophyton benhamiae; assay: (§2) In vitro antifungal activity against Trichophyton mentagrophytes ATCC 9533; type: functional, Arthroderma benhamiae; in short: as §1
[8] = tested on: Trichophyton rubrum; assay: In vitro antifungal activity against Trichophyton rubrum ATCC 18762; type: functional
In short: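 Dermatophyte was grown about 2 weeks on Potato Flake Agar at 26 °C, washed off the plate with sterile water and diluted to 1 × 10^4 cells/mL by hemacytometer count. Agar wells (Antibiotic Medium 3 + 2% agar, compound 70 to 0.2 µg/mL, four- or six-point) were inoculated with 0.05 mL and incubated at 26 °C until controls grew. MIC was the lowest dilution showing no visible growth.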

[9] = tested on: Trichophyton schoenleinii; assay: In vitro antifungal activity against Trichophyton schoenleinii ATCC 22775; type: functional; in short: as §1
[10] = tested on: Trichophyton tonsurans; assay: (§3) In vitro antifungal activity against Trichophyton tonsurans ATCC 9085; type: functional; in short: as §1
[11] = tested on: Candida albicans; assay: Antifungal activity in rat vaginal candidasis, 2 day postinfection with Candida. albicans SOB FM-391; type: functional
In short: (§4)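 Ovariectomized female Sprague–Dawley rats (170–230 g), eight per group, kept in pseudoestrus with weekly sc estradiol valerate (0.5 mg). Intravaginal challenge on day 4 with 1 × 10^7 organisms in 0.1 mL RPMI+. Oral dosing at 20 mg/kg in 1% (carboxymethyl)cellulose, twice daily for 7 days from 24 h post-infection. Vaginal swabs in PBS were serially diluted and plated on SDA for 48 h at 24–26 °C. Read-out is log10 organisms/mL lavage fluid.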

[12] = tested on: Candida albicans; assay: Antifungal activity in rat vaginal candidasis, 3 day postinfection with Candida. albicans SOB FM-391; type: functional; in short: as §4
[13] = tested on: Candida albicans; assay: Antifungal activity in rat vaginal candidasis, 4 day postinfection with Candida. albicans SOB FM-391; type: functional; in short: as §4
[14] = tested on: Candida albicans; assay: Antifungal activity in rat vaginal candidasis, 7 day postinfection with Candida. albicans SOB FM-391; type: functional; in short: as §4
[15] = tested on: Candida albicans; assay: Antifungal activity in rat vaginal candidasis, 8 day postinfection with Candida. albicans SOB FM-391; type: functional; in short: as §4
[16] = tested on: Candida albicans; assay: Antifungal activity in rat vaginal candidasis, 1 day postinfection with Candida. albicans SOB FM-391; type: functional; in short: as §4
[17] = as §2; type: functional, Arthroderma benhamiae; conditions: Trichophyton benhamiae; in short: as §1
[18] = tested on: Trichophyton tonsurans; assay: as §3; type: functional; remark: listed apart in the source
In short: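 Solid agar MIC in 24-well plates. Compound was diluted 10-fold into Antibiotic Medium 3 + 2% agar, using either a […] or a 70/20/7/2/0.7/0.2 µg/mL scheme. Cells counted by hemacytometer were diluted to 1 × 10^4 cells/mL, and 0.05 mL was inoculated. Plates were incubated at 26 °C until compound-free controls grew. MIC is the lowest dilution with no visible growth.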

[19] = tested on: Trichophyton tonsurans; assay: In vitro antifungal activity against Trichophyton tonsurans ATCC 9085
[20] = tested on: Trichophyton schoenleinii; assay: In vitro antifungal activity against Trichophyton schoenleinii ATCC 22775

Compound | MIC [1] | MIC [2] | MIC [3] | MIC [4] | MIC [5] | MIC [6] | MIC [7] | MIC [8] | MIC [9] | MIC [10] | MIC [17] | MIC [19] | MIC [20] | Log [11] | Log [12] | Log [13] | Log [14] | Log [15] | Log [16] | MIC [18]
Cc1ccc([C@H]2C[C@@](Cn3ccnc3)(c3ccc(Cl)cc3)N(C)O2)cc1 | 70 µg/mL (≈ 190 µM) | 20 µg/mL (≈ 54.4 µM) | 0.7 µg/mL (≈ 1.9 µM) | 2 µg/mL (≈ 5.44 µM) | 7 µg/mL (≈ 19 µM) | 20 µg/mL (≈ 54.4 µM) |  | 2 µg/mL (≈ 5.44 µM) | 2 µg/mL (≈ 5.44 µM) |  | 2 µg/mL (≈ 5.44 µM) |  |  |  |  |  |  |  |  | 2 µg/mL (≈ 5.44 µM)
Cc1ccc([C@@H]2C[C@@](Cn3ccnc3)(c3ccc(Cl)cc3)N(C)O2)cc1 | 70 µg/mL (≈ 190 µM) | 7 µg/mL (≈ 19 µM) | 0.7 µg/mL (≈ 1.9 µM) | 0.7 µg/mL (≈ 1.9 µM) | 7 µg/mL (≈ 19 µM) | 7 µg/mL (≈ 19 µM) | 0.7 µg/mL (≈ 1.9 µM) | 2 µg/mL (≈ 5.44 µM) | 2 µg/mL (≈ 5.44 µM) | 0.7 µg/mL (≈ 1.9 µM) |  |  |  |  |  |  |  |  |  | 
Fc1ccc([C@]2(Cn3ccnc3)C[C@@H](c3ccccc3)ON2Cc2ccccc2)cc1 | > 70 µg/mL | 20 µg/mL (≈ 48.4 µM) |  |  |  |  |  | 0.7 µg/mL (≈ 1.69 µM) |  |  |  |  |  |  |  |  |  |  |  | 
CN1O[C@H](c2ccccc2)C[C@@]1(Cn1ccnc1)c1ccc(Cl)cc1 | 70 µg/mL (≈ 198 µM) | 20 µg/mL (≈ 56.5 µM) | 7 µg/mL (≈ 19.8 µM) | 0.7 µg/mL (≈ 1.98 µM) | 2 µg/mL (≈ 5.65 µM) | 7 µg/mL (≈ 19.8 µM) | < 0.2 µg/mL | 0.7 µg/mL (≈ 1.98 µM) |  |  |  | 0.7 µg/mL (≈ 1.98 µM) | 2 µg/mL (≈ 5.65 µM) |  |  |  |  |  |  | 
CN1O[C@H](c2ccccc2)C[C@@]1(Cn1ccnc1)c1ccccc1 | 70 µg/mL (≈ 219 µM) | 70 µg/mL (≈ 219 µM) | 7 µg/mL (≈ 21.9 µM) | 7 µg/mL (≈ 21.9 µM) | 7 µg/mL (≈ 21.9 µM) | 20 µg/mL (≈ 62.6 µM) | 0.7 µg/mL (≈ 2.19 µM) | 2 µg/mL (≈ 6.26 µM) | 7 µg/mL (≈ 21.9 µM) | 0.7 µg/mL (≈ 2.19 µM) |  |  |  |  |  |  |  |  |  | 
COc1ccc([C@@H]2C[C@@](Cn3ccnc3)(c3ccc(OC)cc3)N(C)O2)cc1 | > 70 µg/mL | 70 µg/mL (≈ 184 µM) | 20 µg/mL (≈ 52.7 µM) | 7 µg/mL (≈ 18.4 µM) | 20 µg/mL (≈ 52.7 µM) | 70 µg/mL (≈ 184 µM) | 20 µg/mL (≈ 52.7 µM) | 20 µg/mL (≈ 52.7 µM) | 70 µg/mL (≈ 184 µM) | 20 µg/mL (≈ 52.7 µM) |  |  |  |  |  |  |  |  |  | 
CC(=O)N1CCN(c2ccc(OCC3COC(Cn4ccnc4)(c4ccc(Cl)cc4Cl)O3)cc2)CC1 (stereo not drawn) [KETOCONAZOLE] | 7 µg/mL (≈ 13.2 µM) | 20 µg/mL (≈ 37.6 µM) | 20 µg/mL (≈ 37.6 µM) | < 0.2 µg/mL | 2 µg/mL (≈ 3.76 µM) | 7 µg/mL (≈ 13.2 µM) | 2 µg/mL (≈ 3.76 µM) | 0.7 µg/mL (≈ 1.32 µM) | 0.7 µg/mL (≈ 1.32 µM) |  |  |  |  | 1.5 | 0.3 | 0 | 0 | 0 | 5 | < 0.2 µg/mL

More lines, in order of falling MIC [1], values ahead:

MIC [1] | MIC [2] | MIC [3] | MIC [4] | MIC [5] | MIC [6] | MIC [7] | MIC [8] | MIC [9] | MIC [10] | MIC [17] | MIC [19] | MIC [20] | Compound | Log [11] | Log [12] | Log [13] | Log [14] | Log [15] | Log [16] | MIC [18]
20 µg/mL (≈ 59.3 µM) | 70 µg/mL (≈ 207 µM) |  |  |  |  |  | 2 µg/mL (≈ 5.93 µM) |  |  |  |  |  | CN1O[C@H](c2ccccc2)C[C@@]1(Cn1ccnc1)c1ccc(F)cc1 |  |  |  |  |  |  | 
7 µg/mL (≈ 18 µM) | 7 µg/mL (≈ 18 µM) | 2 µg/mL (≈ 5.15 µM) | < 0.2 µg/mL | 2 µg/mL (≈ 5.15 µM) | 2 µg/mL (≈ 5.15 µM) | < 0.2 µg/mL | 0.7 µg/mL (≈ 1.8 µM) | 0.7 µg/mL (≈ 1.8 µM) | < 0.2 µg/mL |  |  |  | CN1O[C@H](c2ccc(Cl)cc2)C[C@@]1(Cn1ccnc1)c1ccc(Cl)cc1 | 4 | 3.6 | 3.4 | 3.3 | 1.8 | 4.7 | 
7 µg/mL (≈ 18 µM) | 7 µg/mL (≈ 18 µM) | 0.7 µg/mL (≈ 1.8 µM) | < 0.2 µg/mL | 2 µg/mL (≈ 5.15 µM) | 2 µg/mL (≈ 5.15 µM) | < 0.2 µg/mL | 0.7 µg/mL (≈ 1.8 µM) | 0.7 µg/mL (≈ 1.8 µM) | < 0.2 µg/mL |  |  |  | CN1O[C@H](c2ccccc2Cl)C[C@@]1(Cn1ccnc1)c1ccc(Cl)cc1 |  |  |  |  |  |  | 
7 µg/mL (≈ 16.6 µM) | 7 µg/mL (≈ 16.6 µM) | 7 µg/mL (≈ 16.6 µM) | 0.7 µg/mL (≈ 1.66 µM) | 2 µg/mL (≈ 4.73 µM) | 20 µg/mL (≈ 47.3 µM) | 7 µg/mL (≈ 16.6 µM) | 0.7 µg/mL (≈ 1.66 µM) | 7 µg/mL (≈ 16.6 µM) | 0.7 µg/mL (≈ 1.66 µM) |  |  |  | CN1O[C@@H](c2c(Cl)cccc2Cl)C[C@@]1(Cn1ccnc1)c1ccc(Cl)cc1 |  |  |  |  |  |  | 
2 µg/mL (≈ 4.73 µM) | 7 µg/mL (≈ 16.6 µM) | 7 µg/mL (≈ 16.6 µM) | 0.7 µg/mL (≈ 1.66 µM) | 2 µg/mL (≈ 4.73 µM) | 20 µg/mL (≈ 47.3 µM) | 7 µg/mL (≈ 16.6 µM) | 0.7 µg/mL (≈ 1.66 µM) | 7 µg/mL (≈ 16.6 µM) | 0.7 µg/mL (≈ 1.66 µM) |  |  |  | CN1O[C@H](c2c(Cl)cccc2Cl)C[C@@]1(Cn1ccnc1)c1ccc(Cl)cc1 |  |  |  |  |  |  | 
